Source: PubChem
GPR7 antagonist: blocks human GPR7 receptor signaling; inhibition, % at 4.4 µM; GPR7-expressing cells, fluorescence antagonist assay; actives 1.1% (n = 290,000); in the data active = inhibition above about 16%, passing the limit was not always enough;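 also: cells stimulated with the agonist NPW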
Target sequence (P48145 whole entry, looked up): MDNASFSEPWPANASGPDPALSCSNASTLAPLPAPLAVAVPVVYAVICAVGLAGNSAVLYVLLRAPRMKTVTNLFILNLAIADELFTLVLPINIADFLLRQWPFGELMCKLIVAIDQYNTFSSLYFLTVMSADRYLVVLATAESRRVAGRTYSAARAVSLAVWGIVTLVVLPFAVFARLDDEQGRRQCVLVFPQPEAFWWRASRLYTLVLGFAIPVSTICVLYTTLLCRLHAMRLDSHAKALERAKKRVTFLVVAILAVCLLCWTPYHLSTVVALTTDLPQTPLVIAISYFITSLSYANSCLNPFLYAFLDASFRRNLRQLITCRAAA
OX1R antag-1: blocks the human orexin 1 receptor | O43613 | actives 0.43% (n = 330,000) | inhibition, % at 5 µM | CHO/OX1R cells, Fluo-8 calcium fluorescence, orexin A;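 active = inhibition above its plate's threshold, mean inhibition of all tested compounds on the plate plus 3 SD, cut at about 37% in these data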
Target sequence (O43613 whole entry, looked up): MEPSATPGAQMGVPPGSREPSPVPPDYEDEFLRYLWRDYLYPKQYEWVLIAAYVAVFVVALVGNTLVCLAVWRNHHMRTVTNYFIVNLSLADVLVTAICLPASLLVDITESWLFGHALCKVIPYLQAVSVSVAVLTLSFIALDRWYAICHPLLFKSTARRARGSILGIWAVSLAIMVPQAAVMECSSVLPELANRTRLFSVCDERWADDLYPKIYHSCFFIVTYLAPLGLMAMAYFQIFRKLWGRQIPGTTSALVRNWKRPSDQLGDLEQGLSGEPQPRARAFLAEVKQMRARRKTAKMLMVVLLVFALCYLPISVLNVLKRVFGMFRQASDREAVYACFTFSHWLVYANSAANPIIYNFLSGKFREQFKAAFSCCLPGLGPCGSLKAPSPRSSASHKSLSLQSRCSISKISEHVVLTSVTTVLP
TAAR1 antag: antagonists of human TAAR1. CHO RD-HGA16 TAAR1, Fluo-8 calcium fluorescence, antagonist. inhibition, % at 3 µM. actives 1.5% (n = 360,000). AID 624466;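 active = inhibition above a per-plate cutoff, the mean inhibition of test compounds on that plate plus 3 SD, cut at about 49% in these data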
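Assay system: RD-HGA16 CHO cells with stable hTAAR1 and Gα16 / Reagent: EC80 β-phenethylamine stimulus / Doses: 3 µM, single point / Timing: dye loading 75 min at 37 °C, then 30 min room temperature / Measured by: Fluo-8 intracellular calcium dye fluorescence, real-time kinetic reads / Controls: vehicle wells and EC80 agonist wells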
TAAR1 ag: agonists of human TAAR1; AID 624467; activation, % at 3 µM; CHO RD-HGA16 TAAR1, Fluo-8 calcium fluorescence; vehicle wells 0%, saturating PEA agonist 100%; actives 0.99% (n = 360,000);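 active = activation above the mean activation of all test compounds in the run plus 3 SD, cut at about 38% in these data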
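Test system: RD-HGA16 (CHO) cells co-expressing Gα16 and hTAAR1 / Benchmarks: DMSO vehicle as 0%, PEA at EC100 as 100% / Repeats: no replicates (n 1) / Measure: % activation from peak over basal fluorescence ratio, DMSO-to-PEA scaled / Timing: 17-24 h plating, Fluo-8 75 min 37 °C, 30 min RT / Technique: kinetic Fluo-8 calcium fluorescence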
OX1R antag-2: antagonists of human orexin 1 receptor (OX1R). O43613. OX1R-expressing cells, FRET antagonist read-out. inhibition, % at 6.6 µM. actives 1.8% (n = 330,000). AID 485270; in the data active = inhibition mostly above about 38%, no sharp cut-off; inactive = mostly below about 40%
CHO parental Ca: counter-screen for OX1R antagonists: effect in parental CHO cells | parental CHO-K1, ATP-induced calcium, Fluo-8 fluorescence | inhibition, % at 5.6 µM | actives 0.63% (n = 330,000);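 active = inhibition above that plate's mean sample inhibition plus 3 SD, cut at about 26% in these data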
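test system = CHO parental line | reagent = ATP stimulus | measured by = intracellular calcium via Fluo-8 no-wash fluorescent dye | control set = ATP and no-ATP DMSO wells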
OX1R HTRF confirm: OX1R (human) antagonism, HTRF confirmed; shares compounds with OX1R antag-2; actives 49% (n = 1,800); inhibition, % at 6.6 µM; OX1R-expressing cells, HTRF antagonist assay; AID 492964; in the data active = inhibition above about 55%;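 also: CHO cells expressing OX1R stimulated with orexin A at about EC80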
CHO-K1 HTRF cnt: counter-screen: parental CHO-K1 HTRF response. parental CHO-K1 cells, HTRF counterscreen. actives 48% (n = 1,800). inhibition, % at 6.6 µM. shares compounds with OX1R antag-2; in the data active = inhibition above about 17%
Large screens that a line does not name were inactive (follow-up assays come after a bar, where shown). Only some compounds are listed: those with a hit (about 4.5% of all), similar ones and a draw of the others.

O=C(Nc1ccccn1)c1ccc2ccccc2n1	OX1R antag-2 85.6 | OX1R HTRF confirm 67.9 | CHO-K1 HTRF cnt inactive
CCCN(CCC)CCCNC(=O)c1cc2cc3ccc(OC)cc3nc2o1	OX1R antag-2 123.0 | OX1R HTRF confirm inactive | CHO-K1 HTRF cnt 58.3
COc1cc(CNc2ncnc3c2ncn3[C@H]2CN(Cc3ccncc3)C[C@@H](CO)O2)cc(OC)c1OC	none (no result: GPR7 antagonist, OX1R antag-1, OX1R antag-2, CHO parental Ca)
CCN(C(=O)CN1C(=O)c2ccc([N+](=O)[O-])cc2C1=O)C1CCS(=O)(=O)C1 (stereo not drawn)	OX1R antag-2 90 (no result: GPR7 antagonist) | OX1R HTRF confirm 64 | CHO-K1 HTRF cnt 74
O=C(O)c1ccccc1C(=O)NCCCCCCNC(=O)c1ccccc1C(=O)O	none
O=C(NC1CCCCC1)c1sc(=S)n2c1[nH]c(=O)c1ccccc12	OX1R antag-2 82 | OX1R HTRF confirm 56 | CHO-K1 HTRF cnt inactive
COC(=O)C1=CN(c2ccc(C(C)(C)C)cc2)C(N)=C(C#N)C1c1ccc(OC)cc1 (stereo not drawn)	none (no result: GPR7 antagonist, OX1R antag-1, OX1R antag-2, CHO parental Ca)
COc1ccc(-c2cc(C(F)F)n3ncc(C(=O)n4ccnc4C)c3n2)cc1	OX1R antag-2 108 | OX1R HTRF confirm inactive | CHO-K1 HTRF cnt 29
Cc1ccc2ccccc2[n+]1CCCS(=O)(=O)[O-]	none
CCOC(=O)C(=O)N=Nc1c(O)n(C)c2ccccc12	OX1R antag-2 183 | OX1R HTRF confirm inactive | CHO-K1 HTRF cnt 75
O=C(CN1CCN(c2ccc([N+](=O)[O-])cc2Cl)CC1)N1CCOCC1	none
CCN(CC)c1ccc(/C=N/NC(=O)c2c(Cl)cnn2C)c(O)c1	OX1R antag-2 77 | OX1R HTRF confirm 66 | CHO-K1 HTRF cnt inactive
CC[C@H](NC(=O)[C@@H](Cc1ccccc1)NC(=O)[C@H]1O[C@@H](n2cnc3c(=O)[nH]c(N)nc32)[C@H](O)[C@@H]1O)c1ccccc1	none (no result: GPR7 antagonist, OX1R antag-1, OX1R antag-2, CHO parental Ca)
O=C(Nc1ccc(C(=O)O)cc1)/C(=C\C=C\c1ccccc1)NC(=O)c1cccc(Br)c1	none
CC(C)(C)c1ccc(-c2nnc(SC3CCOC3=O)n2Cc2ccccc2)cc1 (stereo not drawn)	OX1R antag-2 84.2 | OX1R HTRF confirm inactive | CHO-K1 HTRF cnt inactive
C=CCOc1c(CNc2ccc3[nH]c(=O)[nH]c3c2)cccc1OC	none
O=C(Nc1ccccc1C(=O)NCCN1CCOCC1)c1ccco1	none
Cc1ccc([N+](=O)[O-])c(OCc2ncc(Cl)n2C)c1	none
Cc1sc2ncnc(N3CCN(S(=O)(=O)c4ccc(Br)cc4)CC3)c2c1C	none
COc1ccc(OC)c2[nH]c(C(=O)N/N=C/c3ccccc3O)cc12	none
Cc1c(NC(=O)CSc2ccc3ccccc3n2)c(=O)n(-c2ccccc2)n1C	none (no result: GPR7 antagonist)
COc1ccc(/C=c2\s/c(=C/C(=O)c3ccc(C)cc3)[nH]c2=O)cc1OC	OX1R antag-2 82 | OX1R HTRF confirm 84 | CHO-K1 HTRF cnt 19
COc1ccccc1NC1=C(N2CCCCC2)C(=O)c2ccccc2C1=O	OX1R antag-2 79 (no result: TAAR1 antag, TAAR1 ag) | OX1R HTRF confirm inactive | CHO-K1 HTRF cnt 31
Cc1csc(NC(=O)CSCC(=O)O)c1-c1nc2ccccc2s1	OX1R antag-2 83 | OX1R HTRF confirm 88 | CHO-K1 HTRF cnt inactive
O=C(N/N=C/C(Br)=C/c1ccccc1)c1cccs1	none
Cc1ccc(NC(=O)NCCN2CCCCC2)cc1	none
Cc1c(Nc2ccc3nonc3c2[N+](=O)[O-])c(=O)n(-c2ccccc2)n1C	OX1R antag-2 195 | OX1R HTRF confirm inactive | CHO-K1 HTRF cnt 87
COc1ccccc1NC(=O)c1ccc(NC(=O)CSc2nc(N)cc(=O)[nH]2)cc1	none (no result: GPR7 antagonist)
O=C(CSc1cccc[n+]1[O-])Nc1c(Br)cc([N+](=O)[O-])cc1Br	OX1R antag-2 118.5 | OX1R HTRF confirm inactive | CHO-K1 HTRF cnt 54.2
CCOc1ccc(N2C=Nc3ccc(OCC)cc3C2)cc1	none
COCCCNC(=O)CN1C(=O)/C(=C\c2ccc(C)cc2)Sc2ccccc21	OX1R antag-2 78 | OX1R HTRF confirm inactive | CHO-K1 HTRF cnt inactive
COc1cc(C(c2c(C)[nH][nH]c2=O)c2c(C)[nH][nH]c2=O)cc([N+](=O)[O-])c1O	OX1R antag-2 78 | OX1R HTRF confirm inactive | CHO-K1 HTRF cnt 44
N#Cc1cc([N+](=O)[O-])cnc1N(CCO)CCO	OX1R antag-2 82 | OX1R HTRF confirm inactive | CHO-K1 HTRF cnt 22
CN(C(=O)Nc1ccc(F)cc1)[C@H]1C[C@H]2c3[nH]c4ccccc4c3CCN2C(=O)[C@H]1CO	none (no result: GPR7 antagonist, OX1R antag-1, OX1R antag-2, CHO parental Ca)
COc1ccccc1N(CC(=O)NCC1CCCO1)C(=O)CNS(=O)(=O)c1ccccc1 (stereo not drawn)	none
COc1ccc(NC(=S)N2CCCC(c3nc4ccc(C)cc4[nH]3)C2)cc1 (stereo not drawn)	none
C[C@@H]1ON(C)[C@H]2C[C@H]3c4cc(N5CCN(C)CC5)ccc4CCN3C[C@@H]12	none (no result: GPR7 antagonist, OX1R antag-1, OX1R antag-2, CHO parental Ca)
COc1ccccc1/C=C/C(=O)Nc1ccc2c(c1)CCC2	none
O=[N+]([O-])c1ccc2c(c1)C(O)n1nc(-c3ccc(Cl)cc3Cl)nc1S2 (stereo not drawn)	none
CCSc1ccc([C@@H]2[C@H]3C(=O)N(CC)C(=O)[C@H]3[C@]3(C(=O)OC)CCCCN23)cc1OC	OX1R antag-2 84 (no result: GPR7 antagonist, TAAR1 antag, TAAR1 ag) | OX1R HTRF confirm 76 | CHO-K1 HTRF cnt inactive
Cc1ccccc1Nc1cc(C(=O)NCc2ccco2)c2ccccc2n1	OX1R antag-2 83 | OX1R HTRF confirm inactive | CHO-K1 HTRF cnt inactive
CC(C(=O)NCCN1C(=O)S/C(=C\c2cccnc2)C1=O)N1C(=O)c2ccccc2C1=O (stereo not drawn)	OX1R antag-2 79 | OX1R HTRF confirm 64 | CHO-K1 HTRF cnt 40
COc1ccc(NC(=O)/C=C/c2c(Cl)nc3ccccn23)cc1	OX1R antag-2 111 | OX1R HTRF confirm 96 | CHO-K1 HTRF cnt 17
CC(C)n1nc(C(=O)Nc2cccc(S(=O)(=O)N3CCCCC3)c2)c2ccccc2c1=O	none (no result: GPR7 antagonist)
Cn1c(O)c(N=NC(=O)c2ccccc2O)c2ccccc21	OX1R antag-2 121 | OX1R HTRF confirm 91 | CHO-K1 HTRF cnt 29
O=C(NCCN1CCOCC1)c1cc([N+](=O)[O-])ccc1Cl	none
Cc1ccccc1CNC(=O)c1ccccc1NS(C)(=O)=O	OX1R antag-2 105 | OX1R HTRF confirm inactive | CHO-K1 HTRF cnt inactive
CCCCNC(=O)CCC(=O)NNc1nc2ccccc2c2nc(C)nn12	none
CCCCN(CC)CCCNC(=O)c1cc2cc3ccc(OC)cc3nc2o1	OX1R antag-2 104.4 | OX1R HTRF confirm inactive | CHO-K1 HTRF cnt 48.6
CCOC(=O)C1CCN(CC(C)(C)NS(=O)(=O)c2ccc(Cl)cc2)CC1	none
